From ChEMBL document CHEMBL1770071, “Multitargeted drugs discovery: balancing anti-amyloid and anticholinesterase capacity in a single chemical entity” (Bioorg Med Chem Lett, 2011) come the findings set out here.

One series addresses Acetylcholinesterase (Homo sapiens, UniProt P22303). Put plainly: Inhibition of human serum AChE.
The target of the next series is Cholinesterase (Homo sapiens, UniProt P06276). As to the kind of experiment: Inhibition of human serum BuChE. In a few lines:
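BuChE purified from human serum; activity read by Ellman's method. IC50 is the inhibitor concentration that cuts enzyme activity by 50%, taken as the mean of two independent measurements each run in duplicate.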

Series [1] in a line: Inhibition of amyloid beta (1-42) aggregation at 10 uM by thioflavin T based fluorometric assay. In short, it runs like this:
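Aβ1-42 self-induced aggregation, read by thioflavin T fluorescence, with Aβ1-42 to inhibitor ratio 5/1. Reported as % inhibition. Mean of two independent experiments, each in duplicate. Controls added compound to already-aggregated Aβ after ThT dilution to exclude ThT displacement.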

For series [2], the system named is SH-SY5Y. Put plainly: Neurotoxicity in human SH-SY5Y cells assessed as decrease in cell viability at 1 to 50 uM by MTT assay. Format: toxicity, cell-based. In short, it runs like this: (§1)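 SH-SY5Y human neuronal-like cells treated with compound alone for 24 h, with viability read by colorimetric MTT assay. IC50 is the concentration giving 50% inhibition of neuronal viability. Range tested 1–50 µM.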
In general terms: Tetrazolium assays rely on reduction of a dye to a coloured formazan, in cell work by metabolically active cells.

Series [3] concerns SH-SY5Y. As to the kind of experiment: Neurotoxicity in human SH-SY5Y cells assessed as cell viability at 0.1 to 1 uM by MTT assay. Format: toxicity, cell-based.
Series [4] relates to SH-SY5Y. As to the kind of experiment: Neuroprotective activity in human SH-SY5Y cells assessed as inhibition of amyloid beta(1-42)-induced neurotoxicity at 1 uM incubated for 3 hrs by MTT assay. Type of series: functional. Details: scale not given: the % may be the effect or the level left. In a few lines:
(§2)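 Human neuronal-like SH-SY5Y cells exposed for 3 h to Aβ1–42 pre-aggregated to oligomers, with compound present. Viability read by MTT colorimetric assay. Result expressed as % inhibition of oligomer-induced neurotoxicity, mean ± SD of at least two independent experiments.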

The nature of series [5]: Neurotoxicity in human SH-SY5Y cells assessed as decrease in cell viability by MTT assay. Format: toxicity, cell-based. In short, it runs like this:
as §1

Series [6] has as its system SH-SY5Y. Put plainly: Neuroprotective activity in human SH-SY5Y cells assessed as inhibition of amyloid beta(1-42)-induced neurotoxicity at 10 uM incubated for 3 hrs by MTT assay. Type of series: functional. Also noted: scale not given: the % may be the effect or the level left. In short, it runs like this:
as §2

Series [7] relates to SH-SY5Y. As to the kind of experiment: Neurotoxicity in human SH-SY5Y cells assessed as cell viability at 0.1 to 10 uM by MTT assay. Format: toxicity, cell-based.

Chain of Acetylcholinesterase (P22303 whole entry): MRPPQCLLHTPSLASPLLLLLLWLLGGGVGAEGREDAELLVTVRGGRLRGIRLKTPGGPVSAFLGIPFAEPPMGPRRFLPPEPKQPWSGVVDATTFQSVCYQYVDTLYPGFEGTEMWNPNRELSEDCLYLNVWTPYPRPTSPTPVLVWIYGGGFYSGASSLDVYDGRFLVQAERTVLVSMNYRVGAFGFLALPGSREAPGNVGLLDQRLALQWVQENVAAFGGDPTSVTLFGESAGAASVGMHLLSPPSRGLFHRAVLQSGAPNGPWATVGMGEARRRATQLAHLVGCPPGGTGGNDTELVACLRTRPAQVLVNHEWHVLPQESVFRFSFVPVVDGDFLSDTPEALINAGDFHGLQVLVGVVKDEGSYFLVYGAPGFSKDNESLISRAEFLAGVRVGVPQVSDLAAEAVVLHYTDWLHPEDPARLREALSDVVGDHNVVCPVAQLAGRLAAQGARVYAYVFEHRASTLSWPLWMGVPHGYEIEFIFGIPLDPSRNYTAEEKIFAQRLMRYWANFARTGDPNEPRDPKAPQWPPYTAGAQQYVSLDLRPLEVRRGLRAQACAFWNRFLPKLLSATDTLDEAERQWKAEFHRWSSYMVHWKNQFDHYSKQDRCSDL
Chain of Cholinesterase (P06276 whole entry): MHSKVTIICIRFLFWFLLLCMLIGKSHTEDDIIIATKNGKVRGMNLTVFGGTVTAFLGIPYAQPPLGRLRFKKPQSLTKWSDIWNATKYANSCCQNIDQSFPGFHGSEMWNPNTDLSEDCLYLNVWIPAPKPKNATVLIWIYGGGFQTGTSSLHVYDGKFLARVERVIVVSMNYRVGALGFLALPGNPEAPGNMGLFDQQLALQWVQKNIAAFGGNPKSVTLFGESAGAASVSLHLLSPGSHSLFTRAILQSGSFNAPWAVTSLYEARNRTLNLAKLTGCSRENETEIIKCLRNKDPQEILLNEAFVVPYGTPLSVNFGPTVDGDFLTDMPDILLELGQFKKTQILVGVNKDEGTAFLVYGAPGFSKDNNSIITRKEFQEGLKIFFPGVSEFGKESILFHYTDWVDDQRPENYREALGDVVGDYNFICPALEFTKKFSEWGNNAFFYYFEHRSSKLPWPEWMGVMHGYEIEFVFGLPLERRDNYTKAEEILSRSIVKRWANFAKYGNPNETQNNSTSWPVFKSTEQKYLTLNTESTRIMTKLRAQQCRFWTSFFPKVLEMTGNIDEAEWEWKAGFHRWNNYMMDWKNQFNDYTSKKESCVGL

As to `O=C1C=C(NCCCNCc2nc3ccccc3s2)C(=O)C=C1NCCCNCc1nc2ccccc2s1`, the IC50 at Acetylcholinesterase and at Cholinesterase was greater than 10 µM each time. Besides, the inhibition (in general, the drop in the measured response relative to a control, in per cent) in series [1] was 16.2%. In addition, the Activity result with SH-SY5Y [2] is “Non-toxic”; with SH-SY5Y [3] it was “Non-toxic”; in the series on SH-SY5Y [4] it was 25%.

On to `O=C1C=C(NCCCCCCNCc2nc3ccccc3s2)C(=O)C=C1NCCCCCCNCc1nc2ccccc2s1`, for which the IC50 – broadly, the point on the concentration scale where inhibition reaches its midpoint – at Acetylcholinesterase is 22 µM; on Cholinesterase it was greater than 10 µM. Also, in [1], the inhibition stood at 18.5%.

As for `O=C1C=C(NCCCNCc2ccc(-c3nc4ccccc4s3)cc2)C(=O)C=C1NCCCNCc1ccc(-c2nc3ccccc3s2)cc1`, the IC50 worked out at 31.4 µM at Acetylcholinesterase and 35.3 µM against Cholinesterase. The same compound showed an inhibition in series [1] of 41.4%.

Take `CCN(CCCCCCNC1=CC(=O)C(NCCCCCCN(CC)Cc2ccccc2OC)=CC1=O)Cc1ccccc1OC` [MEMOQUIN]: the half-inhibitory concentration (IC50) in [5] came to 19.4 µM. Besides, the Activity entry in the series with SH-SY5Y [3] is “Non-toxic”; in the series on SH-SY5Y [4] it was 70%; with SH-SY5Y [6], 80%.

With `COc1cc(CNCCCNC2=CC(=O)C(NCCCNCc3ccc(O)c(OC)c3)=CC2=O)ccc1O`, the IC50 against Acetylcholinesterase came to 0.198 µM; on Cholinesterase, 8.24 µM. The compound also showed an inhibition in series [1] of 22%. Besides, the Activity entry in the series with SH-SY5Y [2] is “Non-toxic”; with SH-SY5Y [7] it was “Non-toxic”; in the series on SH-SY5Y [4], 25%.

Regarding `COc1cc(CNCCCCCCNC2=CC(=O)C(NCCCCCCNCc3ccc(O)c(OC)c3)=CC2=O)ccc1O`, the 50% inhibitory concentration (IC50) at Acetylcholinesterase stood at 0.102 µM; at Cholinesterase it was 1.6 µM. The same compound displayed an inhibition in [1] of 50.4%.

As for `O=C1C=C(NCCCNCc2cc3ccccc3o2)C(=O)C=C1NCCCNCc1cc2ccccc2o1`, the IC50 against Acetylcholinesterase turned out to be 21.8 µM; against Cholinesterase, 2.6 µM; in series [5], 14.8 µM. The same compound showed an inhibition in series [1] of 27.2%. The Activity entry is recorded as “Non-toxic” with SH-SY5Y [3] and 25% with SH-SY5Y [4].

`COc1cc(/C=C/C(=O)CC(=O)/C=C/c2ccc(O)c(OC)c2)ccc1O` returned an inhibition in [1] of 34.4%.

As to `O=C1C=C(NCCCCCCNCc2cc3ccccc3o2)C(=O)C=C1NCCCCCCNCc1cc2ccccc2o1`, the IC50 on Acetylcholinesterase is greater than 10 µM; at Cholinesterase, 84.2 µM. The same compound yielded an inhibition in series [1] of 18.4%.

For the compound `O=C1C=C(NCCCCCCNCc2ccc(-c3nc4ccccc4s3)cc2)C(=O)C=C1NCCCCCCNCc1ccc(-c2nc3ccccc3s2)cc1`, the IC50 against Acetylcholinesterase is 0.305 µM; against Cholinesterase, 27.3 µM. The same compound returned an inhibition in series [1] of 25.7%.
